pIC50: −log10 of the molar value. Values after ≈ are worked out from the molar mass of the structure shown. Active and inactive are the calls of the source. The rule behind the calls is not given here.
Experiments:
[1] = Aqueous solubility in phosphate buffer at pH 7; assay type: physicochemical
In short: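 Solubility in 0.02 M phosphate buffer, pH 7; sample filtered through 0.45 µm filter, diluted in HPLC phase and quantified by HPLC (UV) against a calibration curve of 0.1–0.025 mg/mL prepared from a DMSO stock diluted in the same buffer.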

NCI-H661 [2] = assay: Antiproliferative activity against human NCI-H661 cells after 48 hrs; assay type: functional, cell-based
In short: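 NCI-H661 NSCLC cells grown in RPMI 1640 + 10% FCS, 37 °C, 5% CO2; 4 × 10^3 cells/well seeded, grown 24 h, then exposed to compound for 48 h without β-glucuronidase. XTT labeling mixture added, further 4 h at 37 °C, absorbance read at 480 nm. Three experiments in triplicate; standard deviation shown.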

[3] = molecular target: Histone deacetylase (Homo sapiens) (UniProt Q13547+O15379+Q9UBN7+Q92769+Q9UQL6+Q8WUI4+Q9BY41+Q96DB2+P56524+Q9UKV0+Q969S8); assay: Inhibition of HDAC in human NCI-H661 cells assessed as histone H4 acetylation after 6 hrs in presence of beta-glucuronidase by Western blot analysis; assay type: cell-based
In short: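 NCI-H661 cells (5 × 10^5) exposed 6 h with β-glucuronidase (40 U/ml) in medium; compounds at 100 µM, TSA control 100 nM, DMSO 0.1%. Laemmli buffer lysis, sonication, SDS–PAGE; blots probed with rabbit polyclonal anti-acetyl-histone H4 (1/500), α-tubulin loading control (1/2000), HRP secondaries (1/5000), ECL detection.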

[4] = Stability in 0.02M phosphate buffer at pH 7 after 72 hrs; assay type: physicochemical; settings: pH 7, 72 h
In short: (§1)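 Compounds held in 0.02 M phosphate buffer (pH 2.1 or pH 7 as per line) at 37 °C for 72 h; degradation followed by HPLC with UV detection.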

[5] = Stability in cell culture medium in presence of 10% foetal calf serum; assay type: ADME; settings: cattle
In short: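 Incubation in cell culture medium supplemented with 10% foetal calf serum at 37 °C; solution monitored by HPLC (UV detection) over 72 h.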

[6] = Stability in 0.02M phosphate buffer at pH 2.1 after 72 hrs; assay type: physicochemical; settings: pH 2.1, 72 h; in short: as §1
NCI-H661 [7] = assay: Antiproliferative activity against human NCI-H661 cells after 48 hrs in presence of beta-glucuronidase; assay type: functional, cell-based; settings: NCI-H661, 48 h
In short: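 NCI-H661 cells in RPMI 1640 + 10% FCS (37 °C, 5% CO2); E. coli β-glucuronidase added to culture medium at 40 U/ml. 4 × 10^3 cells/well plated 24 h before compound, 48 h treatment, then XTT added and 4 h further incubation at 37 °C; absorbance at 480 nm. Three experiments in triplicate, standard deviation shown.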

Row | solubility [1] | pIC50 (NCI-H661 [2]; NCI-H661, 48 h) | Activity [3] | Stability [4] | Stability [5] | Stability [6] | pIC50 (NCI-H661 [7]) | SMILES | Activity (NCI-H661 [2])
1 | 80 µg/mL (≈ 297 µM) | 4.70 | – | – | – | – | – | CC(=O)Nc1ccc(C(=O)Nc2ccccc2N)cc1 [TACEDINALINE] | –
2 | 1000 µg/mL (≈ 1560 µM) | – | Active | Stable | Stable | Stable | 4.70 | CC(=O)Nc1ccc(C(=O)Nc2ccccc2NC(=O)OCc2ccc(O[C@@H]3O[C@H](C(=O)O)[C@@H](O)[C@H](O)[C@H]3O)c([N+](=O)[O-])c2)cc1 | inactive
3 | 1000 µg/mL (≈ 2040 µM) | – | Active | Stable | Stable | Stable | 4.70 | CC(=O)Nc1ccc(C(=O)Nc2ccccc2NC(=O)O[C@@H]2O[C@H](C(=O)O)[C@@H](O)[C@H](O)[C@H]2O)cc1 | inactive
